# Source: publication PMC4586255 (DNA repair, 2010)
# Numbering of substitutions follows the chain as printed. Names and notes keep the numbering of the source.
# B1: YFP-hEXO1-Q788A;L791A: PIP-box mutant of YFP-hEXO1 (protein, UniProt Q9UQ84 1-846, looked up, variant Q788A L791A)
# Exonuclease 1: MGIQGLLQFIKEASEPIHVRKYKGQVVAVDTYCWLHKGAIACAEKLAKGEPTDRYVGFCMKFVNMLLSHGIKPILVFDGCTLPSKKEVERSRRERRQANLLKGKQLLREGKVSEARECFTRSINITHAMAHKVIKAARSQGVDCLVAPYEADAQLAYLNKAGIVQAIITEDSDLLAFGCKKVILKMDQFGNGLEIDQARLGMCRQLGDVFTEEKFRYMCILSGCDYLSSLRGIGLAKACKVLRLANNPDIVKVIKKIGHYLKMNITVPEDYINGFIRANNTFLYQLVFDPIKRKLIPLNAYEDDVDPETLSYAGQYVDDSIALQIALGNKDINTFEQIDDYNPDTAMPAHSRSHSWDDKTCQKSANVSSIWHRNYSPRPESGTVSDAPQLKENPSTVGVERVISTKGLNLPRKSSIVKRPRSAELSEDDLLSQYSLSFTKKTKKNSSEGNKSLSFSEVFVPDLVNGPTNKKSVSTPPRTRNKFATFLQRKNEESGAVVVPGTRSRFFCSSDSTDCVSNKVSIQPLDETAVTDKENNLHESEYGDQEGKRLVDTDVARNSSDDIPNNHIPGDHIPDKATVFTDEESYSFESSKFTRTISPPTLGTLRSCFSWSGGLGDFSRTPSPSPSTALQQFRRKSDSPTSLPENNMSDVSQLKSEESSDDESHPLREEACSSQSQESGEFSLQSSNASKLSQCSSKDSDSEESDCNIKLLDSQSDQTSKLRLSHFSKKDTPLRNKVPGLYKSSSADSLSTTKIKPLGPARASGLSKKPASIQKRKHHNAENKPGLAIKANELWKNFGFKKDSEKLPPCKKPLSPVRDNIQLTPEAEEDIFNKPECGRVQRAIFQ
# modifications: N-terminal YFP tag
# B2: YFP-hEXO1-Q154A;Y157A: putative PIP-box substitution variant of YFP-hEXO1 (protein, UniProt Q9UQ84 1-846, looked up, variant Q154A Y157A)
# Exonuclease 1: B1 Exonuclease 1 with Q154A, Y157A, A788Q, A791L
# modifications: N-terminal YFP tag
# B3: YFP-hEXO1-Q285A;F288A: putative PIP-box substitution variant of YFP-hEXO1 (protein, UniProt Q9UQ84 1-846, looked up, variant Q285A F288A)
# Exonuclease 1: B1 Exonuclease 1 with Q285A, F288A, A788Q, A791L
# modifications: YFP tag
# B4: hMLH1: fusion protein, CFP or YFP tagged MMR protein (protein)
# chain: MSFVAGVIRRLDETVVNRIAAGEVIQRPANAIKEMIENCLDAKSTSIQVIVKEGGLKLIQIQDNGTGIRKEDLDIVCERFTTSKLQSFEDLASISTYGFRGEALASISHVAHVTITTKTADGKCAYRASYSDGKLKAPPKPCAGNQGTQITVEDLFYNIATRRKALKNPSEEYGKILEVVGRYSVHNAGISFSVKKQGETVADVRTLPNASTVDNIRSIFGNAVSRELIEIGCEDKTLAFKMNGYISNANYSVKKCIFLLFINHRLVESTSLRKAIETVYAAYLPKNTHPFLYLSLEISPQNVDVNVHPTKHEVHFLHEESILERVQQHIESKLLGSNSSRMYFTQTLLPGLAGPSGEMVKSTTSLTSSSTSGSSDKVYAHQMVRTDSREQKLDAFLQPLSKPLSSQPQAIVTEDKTDISSGRARQQDEEMLELPAPAEVAAKNQSLEGDTTKGTSEMSEKRGPTSSNPRKRHREDSDVEMVEDDSRKEMTAACTPRRRIINLTSVLSLQEEINEQGHEVLREMLHNHSFVGCVNPQWALAQHQTKLYLLNTTKLSEELFYQILIYDFANFGVLRLSEPAPLFDLAMLALDSPESGWTEEDGPKEGLAEYIVEFLKKKAEMLADYFSLEIDEEGNLIGLPLLIDNYVPPLEGLPIFILRLATEVNWDEEKECFESLSKECAMFYSIRKQYISEESTLSGQQSEVPGSIPNSWKWTVEHIVYKALRSHILPPKHFTEDGNILQLANLPDLYKVFERC
# modifications: left off: GST, end not stated, kept
# B5: YFP-hEXO1-S598X: COOH-terminally truncated version of YFP-hEXO1 (protein, UniProt Q9UQ84 1-597, looked up, fragment)
# chain: MGIQGLLQFIKEASEPIHVRKYKGQVVAVDTYCWLHKGAIACAEKLAKGEPTDRYVGFCMKFVNMLLSHGIKPILVFDGCTLPSKKEVERSRRERRQANLLKGKQLLREGKVSEARECFTRSINITHAMAHKVIKAARSQGVDCLVAPYEADAQLAYLNKAGIVQAIITEDSDLLAFGCKKVILKMDQFGNGLEIDQARLGMCRQLGDVFTEEKFRYMCILSGCDYLSSLRGIGLAKACKVLRLANNPDIVKVIKKIGHYLKMNITVPEDYINGFIRANNTFLYQLVFDPIKRKLIPLNAYEDDVDPETLSYAGQYVDDSIALQIALGNKDINTFEQIDDYNPDTAMPAHSRSHSWDDKTCQKSANVSSIWHRNYSPRPESGTVSDAPQLKENPSTVGVERVISTKGLNLPRKSSIVKRPRSAELSEDDLLSQYSLSFTKKTKKNSSEGNKSLSFSEVFVPDLVNGPTNKKSVSTPPRTRNKFATFLQRKNEESGAVVVPGTRSRFFCSSDSTDCVSNKVSIQPLDETAVTDKENNLHESEYGDQEGKRLVDTDVARNSSDDIPNNHIPGDHIPDKATVFTDEESYSFESSKFTRTI
# modifications: N-terminal YFP tag
# B6: YFP-hEXO1-C508X: COOH-terminally truncated version of YFP-hEXO1 (protein, UniProt Q9UQ84 1-507, looked up, fragment)
# chain: MGIQGLLQFIKEASEPIHVRKYKGQVVAVDTYCWLHKGAIACAEKLAKGEPTDRYVGFCMKFVNMLLSHGIKPILVFDGCTLPSKKEVERSRRERRQANLLKGKQLLREGKVSEARECFTRSINITHAMAHKVIKAARSQGVDCLVAPYEADAQLAYLNKAGIVQAIITEDSDLLAFGCKKVILKMDQFGNGLEIDQARLGMCRQLGDVFTEEKFRYMCILSGCDYLSSLRGIGLAKACKVLRLANNPDIVKVIKKIGHYLKMNITVPEDYINGFIRANNTFLYQLVFDPIKRKLIPLNAYEDDVDPETLSYAGQYVDDSIALQIALGNKDINTFEQIDDYNPDTAMPAHSRSHSWDDKTCQKSANVSSIWHRNYSPRPESGTVSDAPQLKENPSTVGVERVISTKGLNLPRKSSIVKRPRSAELSEDDLLSQYSLSFTKKTKKNSSEGNKSLSFSEVFVPDLVNGPTNKKSVSTPPRTRNKFATFLQRKNEESGAVVVPGTRSRFF
# modifications: N-terminal YFP tag
# B7: hEXO1-S702X; Δ423–507: truncated from amino acid 702 with internal deletion between amino acids 423 and 507; depleted of two hMLH1 interaction regions (protein)
# chain: MGIQGLLQFIKEASEPIHVRKYKGQVVAVDTYCWLHKGAIACAEKLAKGEPTDRYVGFCMKFVNMLLSHGIKPILVFDGCTLPSKKEVERSRRERRQANLLKGKQLLREGKVSEARECFTRSINITHAMAHKVIKAARSQGVDCLVAPYEADAQLAYLNKAGIVQAIITEDSDLLAFGCKKVILKMDQFGNGLEIDQARLGMCRQLGDVFTEEKFRYMCILSGCDYLSSLRGIGLAKACKVLRLANNPDIVKVIKKIGHYLKMNITVPEDYINGFIRANNTFLYQLVFDPIKRKLIPLNAYEDDVDPETLSYAGQYVDDSIALQIALGNKDINTFEQIDDYNPDTAMPAHSRSHSWDDKTCQKSANVSSIWHRNYSPRPESGTVSDAPQLKENPSTVGVERVISTKGLNLPRKSSIVKRPRSCSSDSTDCVSNKVSIQPLDETAVTDKENNLHESEYGDQEGKRLVDTDVARNSSDDIPNNHIPGDHIPDKATVFTDEESYSFESSKFTRTISPPTLGTLRSCFSWSGGLGDFSRTPSPSPSTALQQFRRKSDSPTSLPENNMSDVSQLKSEESSDDESHPLREEACSSQSQESGEFSLQSSNASKLSQCSSKDSD
# modifications: 35S-cysteine label
# Test system: PCNA replication foci in NIH3T3 cells
# Assay: not given
# Format: cell-based, murine
# Settings: CFP channel (CFP-PCNA) in cells co-expressing the hEXO1 protein; early S-phase foci; 50 co-transfected cells
# Procedure, shortened: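 Murine NIH3T3 cells were kept in DMEM with 10% FBS and penicillin/streptomycin at 37 °C, 10% CO₂. Cells (2*10⁵ per glass-bottom dish) were seeded 24 h before ExGen500 co-transfection with 3 μg total plasmid (CFP-PCNA plus YFP fusion). Confocal imaging at 24–48 h. Co-transfected cells were counted and binned by pattern, e.g. "no foci" (diffuse CFP-PCNA, diffuse nuclear YFP).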
row,Molecule,Small foci (CFP-PCNA)
1,B1,22%
2,B2,28%
3,B3,34%

# Same assay, conditions: CFP channel (CFP-PCNA) in cells co-expressing the hEXO1 protein; late S-phase foci; 50 co-transfected cells
row,Molecule,Large foci (CFP-PCNA)
1,B1,8%
2,B2,0%
3,B3,0%

# Same assay, conditions: CFP channel (CFP-PCNA) in cells co-expressing the hEXO1 protein; mid S-phase foci; 50 co-transfected cells
row,Molecule,Mid Foci (CFP-PCNA)
1,B1,18%
2,B2,4%
3,B3,0%

# Same assay, conditions: NIH3T3 cells co-expressing CFP-PCNA
row,Molecule,effect of expression on S-phase distribution
1,B1,no adverse effects on S-phase distribution
2,B2,unable to detect replication foci in late S-phase
3,B3,unable to detect replication foci in late S-phase

# Same assay, conditions: NIH3T3 cells co-transfected with CFP-PCNA, 24–48 h
row,Molecule,foci formation and co-localization with PCNA during S-phase
1,B4,unable to observe CFP-PCNA co-localized YFP-hMLH1 foci
2,B5,none of the variant proteins were able to form foci or co-localize with PCNA during S-phase
3,B1,"unable to form nuclear foci and does not co-localize with PCNA, at any time point during S-phase"
4,B2,to some extent are able to form S-phase foci in co-localization with PCNA
5,B3,to some extent are able to form S-phase foci in co-localization with PCNA
6,B6,none of the variant proteins were able to form foci or co-localize with PCNA during S-phase

# Same assay, conditions: NIH3T3 cells, confocal imaging
row,Molecule,sub-cellular localization
1,B5,strictly nuclear
2,B6,strictly nuclear

# Test system: hMLH1
# Assay: Interaction of hEXO1 variants with hMLH1
# Format: binding, human
# Settings: GST-hMLH1 pull-down, 35S-labeled IVTT protein; Fig. S1
row,Molecule,hMLH1 interaction
1,B7,incapable of hMLH1 interaction
